Compound activity deposited in PubChem BioAssay by Johns Hopkins Ion Channel Center.
MrgX1 PAM: human MrgX1 positive allosteric modulation, primary screen; Q96LB2; MrgX1-HEK293, Fluo-4 calcium flux, FDSS; active compounds read high; B-score at 10 µM; 0.63% of 310,000 active; AID 588675;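 active = plate-corrected calcium response at least 3 library SD above typical, normal starting fluorescence, not activating the receptor alone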;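 also: compound read alongside a low EC10 to EC30 dose of BAM8-22 agonist; peak minus trough fluorescence over baseline measured at the second addition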
Target sequence (Q96LB2 whole entry, looked up): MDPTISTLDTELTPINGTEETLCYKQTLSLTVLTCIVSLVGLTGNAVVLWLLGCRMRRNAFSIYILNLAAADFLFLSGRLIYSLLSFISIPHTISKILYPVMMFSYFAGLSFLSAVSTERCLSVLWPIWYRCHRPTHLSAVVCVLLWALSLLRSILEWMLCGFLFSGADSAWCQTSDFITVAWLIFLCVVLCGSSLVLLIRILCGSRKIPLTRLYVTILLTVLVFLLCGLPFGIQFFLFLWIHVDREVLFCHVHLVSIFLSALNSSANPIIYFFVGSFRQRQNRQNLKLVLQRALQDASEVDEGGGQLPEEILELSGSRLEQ
RGS4 block: human RGS4 inhibition; HEK293 M3R/RGS4 inducible, Fluo-4 calcium flux; active compounds read high; triggered by carbachol at its EC20; B-score at 10 µM; 0.45% of 310,000 active; AID 463165;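 active = B-score, a plate-corrected calcium signal, over three deviations above library mean, with baseline fluorescence within five deviations of library mean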;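 also: RGS4 expression induced by doxycycline in cells with stable M3 receptor; B-score is computed from the integrated fluorescence ratio over baseline after carbachol; higher B-score means a larger calcium signal and so more RGS4 inhibition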
Target sequence (P49798 whole entry, looked up): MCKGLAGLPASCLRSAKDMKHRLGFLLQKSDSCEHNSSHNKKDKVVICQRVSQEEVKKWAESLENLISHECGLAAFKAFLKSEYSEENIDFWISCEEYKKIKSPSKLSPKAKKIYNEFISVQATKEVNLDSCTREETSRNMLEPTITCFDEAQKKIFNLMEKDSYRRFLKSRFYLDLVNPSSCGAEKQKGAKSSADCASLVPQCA
MrgX1 agonist: human MrgX1 receptor agonism, primary screen | 0.44% of 310,000 active | B-score at 10 µM | MrgX1-HEK293 cells, Fluo-4 calcium fluorescence, agonist mode; active compounds read high | Q96LB2;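 active = calcium response B-score plate-corrected fluorescence ratio at least 3 library SD, with starting fluorescence B-score inside 5 SD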
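System – MrgX1-expressing HEK293 cells · Incubation – cells plated overnight, dye loaded 0.5 h 37 °C, 0.5 h room temperature · Technique – kinetic Fluo-4 NW fluorescence of intracellular calcium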
RGS4 pot: RGS4 potentiation or activation; HEK293 M3R/inducible RGS4, carbachol calcium flux Fluo4; active compounds read low; B-score at 10 µM; 0.92% of 310,000 active;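 active = B-score of the integrated calcium signal more than 4 SD below the library mean, with starting fluorescence not abnormally high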;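 also: negative B-score means reduced calcium response which marks RGS4 activation or potentiation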
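Assay system: Inducible-RGS4 HEK293 cells carrying M3 receptor | Schedule: Compound preincubation 20 min at room temperature before agonist | Signal: Kinetic calcium fluorescence imaging with Fluo4-AM dye, 2 µM | Read-out basis: B score from integrated fluorescence ratio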
MrgX1 antag: antagonists of human MrgX1 receptor. Q96LB2. MRGX1-HEK293 calcium flux, Fluo-4, BAM8-22 antagonism; active compounds read low. B-score at 10 µM. 1.3% of 310,000 active;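 active = calcium-response B-score plate-corrected more than 3 library SD below zero, starting fluorescence within 5 deviations, no agonist response on first addition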;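 also: peak minus trough fluorescence over baseline after final BAM8-22 challenge near maximal dose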
The depositor's hits bear a star; i = inactive. A selection: hits, their analogues and other compounds. The true share with any hit is near 3.5%.

SMILES	MrgX1 PAM	RGS4 block	MrgX1 agonist	RGS4 pot	MrgX1 antag
COc1ccccc1C(=O)NC(CCSC)C(=O)OC(C)C(N)=O (configuration not stated)	12*	i	i	i	i
CCCCCCc1cc2cc(C(=O)NCc3ccccc3)c(=N)oc2cc1O	7*	i	i	i	i
CN(C)S(=O)(=O)c1cccc(C(=O)OCC(=O)Nc2sccc2C(N)=O)c1	i	i	i	i	-5*
O=C(COC(=O)CCCNC(=O)c1ccc(Cl)cc1)Nc1cc(Cl)c(Cl)cc1Cl	i	i	i	i	i
O=C(CCN1C(=O)/C(=C\c2ccccc2)SC1=S)Nc1ccc(C(=O)O)cc1	14*	i	i	i	i
O=C1NCC(c2ccccc2)C1C(=O)N/N=C\c1ccc(-c2cccc(Cl)c2Cl)o1 (configuration not stated)	i	i	i	i	i
CCOC(=O)c1c(-c2ccccc2)nnn1-c1nc(OC)nc(N2CCOCC2)n1	i	i	i	i	i
O=C(/C=C/c1ccc(Cl)cc1)N1CCN(c2ccc(Cl)cc2[N+](=O)[O-])CC1	i	i	i	i	i
COc1cc(CNCc2cccs2)ccc1OCc1ccccc1	i	i	i	-7.1*	i
CC1=CC(=O)C=C(C)C1=NOc1ccc([N+](=O)[O-])cc1	i	i	33*	i	i
O=C(OC1CCCCC1)c1ccc(NC(=O)C2CCCCC2)cc1	i	i	i	-7*	i
CN(C)c1ccc(/C=N/NC(=O)CNC(=O)/C=C/c2ccco2)cc1	i	i	i	i	i
CCS(=O)(=O)C1=NSC2=NC(=O)/C(=C\c3ccc(OC(=O)c4ccco4)cc3)C(=N)N21	19*	i	i	i	i
O=[N+]([O-])c1ccc(Oc2cc(NC3CCCCCCC3)c([N+](=O)[O-])cc2[N+](=O)[O-])cc1	i	i	i	i	i
C=CCN1C(=O)/C(=C/c2ccc(O)c(OC)c2)S/C1=N/c1nccs1	9*	i	i	i	i
CC1=CC(=Nc2c(C)n(C)n(-c3ccccc3)c2=O)C=CC1=O	i	11*	i	i	i
CSc1ccc(/C=C/C(=O)c2ccc(NC(C)=O)cc2)cc1	i	i	i	i	i
COC(=O)c1sccc1NC(=O)Nc1ccc(C)cc1C	i	i	i	i	i
CCNC(=S)Nc1cccc([N+](=O)[O-])c1	i	i	i	i	i
CC(=O)CCc1ccc(OCCCCN2CCC(Cc3ccccc3)CC2)cc1	i	i	i	-7.2*	i
O=C(Nc1ccc([N+](=O)[O-])cc1)Nc1ccon1	i	i	i	i	-4.6*
CCN(CC)CCN1C(=O)c2oc3ccccc3c(=O)c2C1c1ccccc1 (configuration not stated)	i	i	i	i	-6*
Cn1nnnc1Sc1c(Cl)cccc1[N+](=O)[O-]	i	i	i	i	-5.6*
COc1ccc(C(=O)NCC2(c3ccccc3)CCCC2)c(OC)c1	10*	i	i	i	-10*
COc1ccc(S(=O)(=O)n2nc(-n3c(C)ccc3C)c3c(F)cccc32)cc1OC	i	i	i	i	i
SMILES	MrgX1 PAM	RGS4 block	MrgX1 agonist	RGS4 pot	MrgX1 antag
CCCCC(=O)OCC(=O)c1[nH]c(C)c(C(=O)OCC)c1C	i	i	i	i	i
CN(C)c1ccc(-c2n(C)c3ccccc3[n+]2C)cc1	i	i	i	i	-8.8*
CCOc1ccc(NC(=O)CC2C(=O)NCCN2C(=O)Nc2ccccc2)cc1 (configuration not stated)	i	i	i	i	i
CC(NC(=O)c1cccs1)C1CCCO1 (configuration not stated)	i	i	i	i	i
N#C/C(=C(/O)CSc1nnc(Cc2cccs2)n1C1CCCCC1)c1nc2ccccc2[nH]1	i	i	i	i	i
CC1=CSC2=NC(=O)/C(=C\c3cccn3-c3ccccc3)C(=N)N12	8.8*	i	i	i	i
O=C(Cc1ccc2c(c1)OCCO2)N1CCN(S(=O)(=O)c2ccccc2C(F)(F)F)CC1	i	i	i	i	i
CCCCN(C)C(=O)c1nc2ccccn2c1CNCCCn1nnc2ccccc21	i	i	i	i	i
CCOC(=O)C1CCN(c2cc3c(cc2NC(=O)c2ccccc2OCC)n(C)c(=O)n3C)CC1	i	i	i	-7.8*	i
CN1C=CC(=CC=C2C=CC(=O)C=C2)C=C1	i	i	i	i	i
CC(=O)c1sc2nc(-c3ccccc3)cc(C)c2c1N	i	i	i	i	i
COC(=O)c1cccc(S(=O)(=O)N2CCOCC2)c1	i	i	i	i	i
O=C(/C=C/c1ccccc1)c1cc(Br)ccc(=O)c1O	11*	i	i	i	i
COC(=O)c1ccccc1NC(=O)COc1ccccc1[N+](=O)[O-]	i	i	i	i	-4.6*
Cc1c(Br)c([N+](=O)[O-])nn1C(C)C(=O)NCc1cccs1 (configuration not stated)	i	i	i	i	i
O=C(CCn1nc(-c2ccc(Cl)cc2)ccc1=O)NCCCN1CCCCCC1	i	i	i	i	i
C[N+](C)(C)CCCNC(=O)c1ccc(/C=N/O)nc1	i	i	i	i	-5.1*
CCCCc1ccc(/C=C2\C(=O)c3ccccc3C(O)=C2C(=O)OCC)cc1	i	i	i	i	-10*
Cc1sc(N(C(=O)CCc2ccccc2)c2ccc(C(=O)O)cc2)nc1-c1ccccc1	i	i	i	i	i
CCc1cccc(NC(=O)CCNS(=O)(=O)c2cc(Br)cnc2N)c1	i	i	i	i	i
CC(=O)Oc1c(C)cc(Cl)cc1C(=O)Nc1ccc([N+](=O)[O-])cc1Cl	i	i	i	i	-5*
CCN1CCN(Cc2ccc(NC(=O)c3ccc(C)c(NC(=O)C(=O)c4c[nH]c5ccccc45)c3)cc2C(F)(F)F)CC1	i	i	i	-8.8*	i
Cc1cc(C)c2nc(N3CCC(C(=O)NCCCN4CC(C)CC(C)C4)CC3)sc2c1 (configuration not stated)	i	i	i	-10*	i
CCOC(=O)Nc1ccc2c(c1)N(C(=O)N(C)C)c1ccccc1CC2	i	i	i	i	i
CCCCOc1ccc2c(c1)/C(=C(\C(Cl)=C(Cl)Cl)[N+](=O)[O-])N2	i	i	34*	i	i
CCc1ccc(C(C(=O)NCc2ccc(OC)cc2)N(CCOC)C(=O)Cc2cccs2)cc1 (configuration not stated)	i	i	i	i	i
